Data taken from ChEMBL document CHEMBL4725354 (J Med Chem, 2020).

Tests used:
[1] = target: T1, ABCG2 (Homo sapiens, UniProt Q9UNQ0); assay: Inhibition of human ABCG2 expressed in MDCK2 cells co-expressing GFP preincubated for 15 mins followed by pheophorbideA addition and measured after 2 hrs by flow cytometric analysis relative to control; assay type: cell-based, MDCK-II; settings: probe pheophorbide A, read-out: Imax
T1 sequence (Q9UNQ0 whole entry): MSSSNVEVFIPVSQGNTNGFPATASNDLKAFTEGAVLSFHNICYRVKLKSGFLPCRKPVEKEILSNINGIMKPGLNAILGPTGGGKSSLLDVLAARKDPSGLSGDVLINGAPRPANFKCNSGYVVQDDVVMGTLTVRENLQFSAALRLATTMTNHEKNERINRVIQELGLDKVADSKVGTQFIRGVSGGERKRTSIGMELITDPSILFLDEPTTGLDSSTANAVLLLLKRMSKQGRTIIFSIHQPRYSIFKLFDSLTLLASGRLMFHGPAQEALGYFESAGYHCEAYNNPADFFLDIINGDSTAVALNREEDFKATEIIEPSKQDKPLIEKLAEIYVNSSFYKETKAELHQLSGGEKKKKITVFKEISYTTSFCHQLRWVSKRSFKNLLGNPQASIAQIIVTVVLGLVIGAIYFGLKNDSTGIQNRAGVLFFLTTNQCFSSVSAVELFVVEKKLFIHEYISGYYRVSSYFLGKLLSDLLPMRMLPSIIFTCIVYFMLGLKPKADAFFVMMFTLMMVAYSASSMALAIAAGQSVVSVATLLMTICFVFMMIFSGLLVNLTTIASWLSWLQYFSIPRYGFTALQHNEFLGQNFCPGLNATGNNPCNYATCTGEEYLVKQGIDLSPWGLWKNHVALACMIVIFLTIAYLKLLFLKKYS

[2] = target: T1, ABCG2; assay: Inhibition of human ABCG2 expressed in MDCK2 cells co-expressing GFP preincubated for 30 mins followed by Hoechst 33342 addition and measured every 60 sec for 120 mins by fluorescence assay relative to control; assay type: cell-based, MDCK-II; settings: probe Hoechst 33342, read-out: Imax
In short: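 MDCK II cells transfected with human ABCG2 cDNA C-terminally fused to GFP. Steady-state means vs log concentration fitted by 3- or 4-parameter logistic to give IC50.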

[3] = target: T2, Broad substrate specificity ATP-binding cassette transporter ABCG2 (Homo sapiens, UniProt Q9UNQ0); assay: Inhibition of human ABCG2 expressed in MDCK2 cells co-expressing GFP preincubated for 30 mins followed by Hoechst 33342 addition and measured every 60 sec for 120 mins by fluorescence assay; assay type: cell-based, MDCK-II
T2 sequence (Q9UNQ0 whole entry): T1 sequence (Q9UNQ0 whole entry)
In short: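 MDCK II cells transfected with human ABCG2 cDNA C-terminally fused to GFP. Hoechst 33342 added at 1 µM final. Fluorescence (ex 355, em 460 nm) read every 60 s for 120 min. Steady-state means vs log concentration fitted by 3- or 4-parameter logistic to give IC50.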

[4] = tested on: MDCK-II; assay: Cytotoxicity against MDCK2 cells over expressing human ABCG2 at 10 uM assessed as reduction in cell viability after 72 hrs by MTT assay; assay type: ADME, cell-based, Canis lupus familiaris; settings: dog
In short: (§1)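 Single-concentration screen at 10 µM in MDCK II BCRP and parental MDCK II cells. MTT assay, 72 h at 37 °C, 5% CO2. Viability referenced to culture medium (100%) and 10% DMSO (0%). Mean ± SEM of at least three independent experiments with duplicates.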

[5] = target: ATP-dependent translocase ABCB1 (Homo sapiens, UniProt P08183); assay: Inhibition of human ABCB1 expressed in A2780/ADR cells preincubated for 30 mins followed by calcein AM addition and measured every 60 secs for 60 mins by fluorescence assay; assay type: cell-based
In short: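 ABCB1 in A2780/ADR cells (kept resistant by one passage in 1 µM doxorubicin every 10 passages). 30,000 cells per well in Krebs-HEPES buffer, preincubated 30 min at 37 °C with inhibitor. Calcein AM added from a 3.125 µM solution. Fluorescence (ex 485, em 520 nm) read every 60 s for 60 min. Initial linear slopes vs log concentration fitted to give IC50.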

[6] = target: T2, Broad substrate specificity ATP-binding cassette transporter ABCG2; assay: Inhibition of human ABCG2 expressed in MDCK2 cells co-expressing GFP preincubated for 15 mins followed by pheophorbideA addition and measured after 2 hrs by flow cytometric analysis; assay type: cell-based, MDCK-II
In short: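 Pheophorbide A added to 0.5 µM final and incubated 2 h. Read by flow cytometry (ex 488, em 695/50 nm); GFP expression checked at 525/30 nm. IC50 from 3- or 4-parameter logistic fit.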

[7] = tested on: MDCK-II; assay: Cytotoxicity against MDCK2 cells assessed as reduction in cell viability at 10 uM after 72 hrs by MTT assay; assay type: cell-based, Canis lupus familiaris; settings: dog; in short: as §1
[8] = Growth inhibition of MDCK2 cells over expressing human ABCG2 after 72 hrs by MTT assay; assay type: ADME, cell-based, Canis lupus familiaris, MDCK-II; settings: dog, MDCK2 cells overexpressing human ABCG2
In short: (§2)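 MTT viability assay. Compound dilutions in culture medium (3.2 to 1000 µM as prepared). About 2,000 cells per well, 72 h at 37 °C, 5% CO2. Culture medium set as 100% and 10% DMSO as 0% viability. MTT added for 1 h, formazan dissolved in DMSO, absorbance read at 570 nm with 690 nm background. GI50 from nonlinear regression of absorbance vs log concentration; at least three independent experiments, duplicates, mean ± SEM.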

[9] = Growth inhibition of MDCK2 cells after 72 hrs by MTT assay; assay type: cell-based, Canis lupus familiaris, MDCK-II; settings: dog; in short: as §2
[10] = tested on: ABCG2; assay: Therapeutic ratio of GI50 for Growth inhibition of MDCK2 cells over expressing human ABCG2 to IC50 for inhibition of human ABCG2 expressed in MDCK2 cells co-expressing GFP preincubated for 15 mins followed by pheophorbideA addition and measured after 2 hrs by flow cytometric analysis; assay type: toxicity, cell-based; settings: dog, MDCK2 cells overexpressing human ABCG2, probe pheophorbide A; read-out: TI
[11] = tested on: ABCG2; assay: Therapeutic ratio of GI50 for Growth inhibition of MDCK2 cells over expressing human ABCG2 to IC50 for inhibition of human ABCG2 expressed in MDCK2 cells co-expressing GFP preincubated for 30 mins followed by Hoechst 33342 addition and measured every 60 sec for 120 mins by fluorescence assay; assay type: toxicity, cell-based; settings: dog, MDCK2 cells overexpressing human ABCG2, probe Hoechst 33342; read-out: TI

ATP-dependent translocase ABCB1, sequence (P08183 whole entry): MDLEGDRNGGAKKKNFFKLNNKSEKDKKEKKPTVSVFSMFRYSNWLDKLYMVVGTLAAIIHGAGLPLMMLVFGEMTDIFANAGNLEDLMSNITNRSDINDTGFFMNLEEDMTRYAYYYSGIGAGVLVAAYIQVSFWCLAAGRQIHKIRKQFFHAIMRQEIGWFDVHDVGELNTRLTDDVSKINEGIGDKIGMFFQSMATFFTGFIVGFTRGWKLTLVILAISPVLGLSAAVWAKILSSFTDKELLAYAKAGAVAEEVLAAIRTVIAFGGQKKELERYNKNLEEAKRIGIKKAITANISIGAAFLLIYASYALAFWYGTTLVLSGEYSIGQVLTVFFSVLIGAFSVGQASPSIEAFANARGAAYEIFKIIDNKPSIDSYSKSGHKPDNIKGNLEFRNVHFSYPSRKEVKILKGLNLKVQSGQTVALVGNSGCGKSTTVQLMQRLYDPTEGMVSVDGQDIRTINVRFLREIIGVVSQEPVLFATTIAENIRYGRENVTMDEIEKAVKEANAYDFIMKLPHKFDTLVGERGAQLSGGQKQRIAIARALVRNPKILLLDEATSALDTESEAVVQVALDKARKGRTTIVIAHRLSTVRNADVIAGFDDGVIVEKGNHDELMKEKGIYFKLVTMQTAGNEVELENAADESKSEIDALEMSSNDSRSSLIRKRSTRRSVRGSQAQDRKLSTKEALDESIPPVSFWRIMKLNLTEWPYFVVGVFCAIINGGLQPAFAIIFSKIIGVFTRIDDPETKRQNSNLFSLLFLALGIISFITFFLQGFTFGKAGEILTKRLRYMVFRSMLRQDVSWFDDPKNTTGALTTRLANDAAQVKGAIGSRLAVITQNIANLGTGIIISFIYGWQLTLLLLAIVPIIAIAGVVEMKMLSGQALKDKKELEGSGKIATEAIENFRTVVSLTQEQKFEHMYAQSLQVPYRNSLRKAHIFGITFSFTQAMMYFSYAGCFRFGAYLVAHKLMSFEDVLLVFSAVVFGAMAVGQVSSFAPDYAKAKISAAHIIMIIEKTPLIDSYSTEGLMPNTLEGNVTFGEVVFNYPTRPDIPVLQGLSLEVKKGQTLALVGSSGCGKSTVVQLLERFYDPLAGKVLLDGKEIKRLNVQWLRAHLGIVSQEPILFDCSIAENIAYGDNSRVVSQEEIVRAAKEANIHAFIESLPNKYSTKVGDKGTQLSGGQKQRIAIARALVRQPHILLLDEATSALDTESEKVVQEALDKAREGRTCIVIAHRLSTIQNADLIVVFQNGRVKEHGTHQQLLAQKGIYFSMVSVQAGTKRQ

Structure (SMILES) | Emax at 2 h [1] [%] | Emax at 2 h [2] [%] | IC50 [3] [nM] | Activity [4] | IC50 [5] [nM] | IC50 [6] [nM] | Activity [7] | GI50 at 72 h [8] [nM] | GI50 at 72 h [9] [nM] | selectivity ratio at 2 h [10] | selectivity ratio [11]
COc1ccc(Nc2cc(C)nc(-c3ccccc3)n2)cc1F | 100 | 100 | 861 | Non-Toxic | 8990 | 1310 | Non-Toxic | – | – | – | –
Cc1cc(Nc2ccc([N+](=O)[O-])c(Cl)c2)nc(-c2ccccc2)n1 | 86 | 76 | 58.9 | Non-Toxic | – | 228 | Non-Toxic | – | – | – | –
Cc1cc(Nc2ccc(CC#N)cc2)nc(-c2ccccc2)n1 | 100 | 100 | 2500 | Non-Toxic | 16000 | 3620 | Non-Toxic | – | – | – | –
Cc1cc(Nc2ccc3c(c2)OCCO3)nc(-c2ccccc2)n1 | 100 | 100 | 808 | Non-Toxic | 13100 | 1630 | Non-Toxic | – | – | – | –
Cc1cc(Nc2ccc(C#N)c(C#N)c2)nc(-c2ccccc2)n1 | 100 | 117 | 188 | Non-Toxic | – | 548 | Non-Toxic | – | – | – | –
Cc1cc(Nc2cccc(O)c2)nc(-c2ccccc2)n1 | 59 | 74 | 253 | Non-Toxic | – | 516 | Non-Toxic | – | – | – | –
Cc1cc(Nc2ccc3c(c2)C(=O)NC3=O)nc(-c2ccccc2)n1 | 101 | 105 | 253 | Non-Toxic | 17700 | 416 | Non-Toxic | – | – | – | –
C[S+](C)[O-] [DIMETHYL SULFOXIDE] | – | – | – | – | – | – | – | 137000 | 123000 | – | –
Cc1cc(Nc2ccc([N+](=O)[O-])cc2)nc(-c2ccccc2)n1 | 67 | 79 | 52.2 | Non-Toxic | 11200 | 156 | Non-Toxic | 17000 | 16700 | 111 | 327
Cc1cc(Nc2cccc([N+](=O)[O-])c2)nc(-c2ccccc2)n1 | 68 | 80 | 130 | Non-Toxic | – | 146 | Non-Toxic | – | – | – | –
Cc1cc(Nc2ccc(F)c(C#N)c2)nc(-c2ccccc2)n1 | 59 | 100 | 307 | Non-Toxic | – | 86.1 | Non-Toxic | 96700 | 102000 | 1120 | 315
Cc1cc(Nc2ccc(C#N)c(Br)c2)nc(-c2ccccc2)n1 | 40 | 90 | 119 | Non-Toxic | – | 59.4 | Non-Toxic | 145000 | 188000 | 2440 | 1220
Cc1cc(Nc2ccc(F)c([N+](=O)[O-])c2)nc(-c2ccccc2)n1 | 100 | 100 | 1010 | Non-Toxic | – | 771 | Non-Toxic | – | – | – | –
Cc1cc(Nc2ccc(C#N)c(C(F)(F)F)c2)nc(-c2ccccc2)n1 | 92 | 114 | 69.3 | Toxic | – | 385 | Toxic | 9570 | 9890 | 25 | 139
COc1cccc(Nc2cc(C)nc(-c3ccccc3)n2)c1 | 100 | 96 | 271 | Non-Toxic | 13400 | 503 | Non-Toxic | – | – | – | –
Cc1cc(Nc2cccc(CO)c2)nc(-c2ccccc2)n1 | 100 | 100 | 4220 | Non-Toxic | – | 2520 | Non-Toxic | – | – | – | –
Cc1cc(Nc2cccc(F)c2)nc(-c2ccccc2)n1 | 100 | 100 | 1110 | Non-Toxic | – | 776 | Non-Toxic | – | – | – | –
